Measurements reported in ChEMBL document CHEMBL1208732, “Addressing PXR liabilities of phthalazine-based hedgehog/smoothened antagonists using novel pyridopyridazines” (Bioorg Med Chem Lett, 2010).

Columns and labels:
[1] = target: T1, Nuclear receptor subfamily 1 group I member 2 (Homo sapiens, UniProt O75469); experiment: Activation of human PXR expressed in HepG2 cells assessed as luciferase activity at 2 uM by chemiluminescence assay relative to rifampin; assay type: cell-based; details: hepg2, 2 µM
T1 sequence (O75469 whole entry): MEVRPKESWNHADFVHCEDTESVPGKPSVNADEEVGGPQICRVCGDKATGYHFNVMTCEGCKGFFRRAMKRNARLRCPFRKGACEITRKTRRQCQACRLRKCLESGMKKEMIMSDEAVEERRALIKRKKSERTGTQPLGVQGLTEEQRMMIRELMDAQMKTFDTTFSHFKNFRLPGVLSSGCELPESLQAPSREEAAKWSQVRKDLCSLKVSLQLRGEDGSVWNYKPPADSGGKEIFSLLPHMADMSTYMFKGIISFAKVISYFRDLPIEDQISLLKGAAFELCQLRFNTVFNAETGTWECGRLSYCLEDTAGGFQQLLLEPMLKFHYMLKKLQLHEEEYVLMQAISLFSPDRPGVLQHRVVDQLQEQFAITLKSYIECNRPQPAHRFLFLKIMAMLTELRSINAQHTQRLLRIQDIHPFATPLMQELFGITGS
Summary of the method: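 HepG2 cells transfected with a luciferase reporter construct driven by human PXR cDNA. Luciferase activity read by chemiluminescence and expressed as percent of the rifampin control.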

[2] = Metabolic stability in rat liver microsomes assessed as compound turn over after 30 mins; assay type: ADME, Microsome; details: read-out: Activity
Summary of the method: (§1)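 Percent turnover of compound within 30 min in human or rat liver microsome homogenates.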

[3] = Volume of distribution at steady state in rat at 0.5 mg/kg, iv and 2 mg/kg, po; assay type: ADME, organism-based; details: in vivo, read-out: Vdss
Summary of the method: (§2)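 Pharmacokinetics measured in rat or mouse, with intravenous dosing at 0.5 mg/kg and oral dosing at 2 mg/kg. Reported parameters are iv clearance, Vdss, oral AUC and %F.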

[4] = Clearance in rat at 0.5 mg/kg, iv; assay type: ADME, organism-based; design: dose 0.5 mg/kg, route intravenous; details: in vivo; summary of the method: as §2
[5] = Fraction unbound in mouse plasma by ultra centrifugation method; assay type: ADME, cell-free
[6] = AUC in rat at 2 mg/kg, po; assay type: ADME, organism-based; design: dose 2 mg/kg, route oral; details: plasma; summary of the method: as §2
[7] = Oral bioavailability in rat at 2 mg/kg; assay type: ADME, organism-based; details: in vivo; summary of the method: as §2
[8] = Metabolic stability in human liver microsomes assessed as compound turn over after 30 mins; assay type: ADME, Microsome; details: read-out: Activity; summary of the method: as §1
[9] = target: Protein smoothened (Homo sapiens, UniProt Q99835); experiment: Antagonist activity at human Smo receptor in HEPM cells assessed as inhibition of Gli expression after 24 hrs by quantigene assay; assay type: functional, cell-based
Sequence of Protein smoothened (Homo sapiens, UniProt Q99835) (Q99835 whole entry): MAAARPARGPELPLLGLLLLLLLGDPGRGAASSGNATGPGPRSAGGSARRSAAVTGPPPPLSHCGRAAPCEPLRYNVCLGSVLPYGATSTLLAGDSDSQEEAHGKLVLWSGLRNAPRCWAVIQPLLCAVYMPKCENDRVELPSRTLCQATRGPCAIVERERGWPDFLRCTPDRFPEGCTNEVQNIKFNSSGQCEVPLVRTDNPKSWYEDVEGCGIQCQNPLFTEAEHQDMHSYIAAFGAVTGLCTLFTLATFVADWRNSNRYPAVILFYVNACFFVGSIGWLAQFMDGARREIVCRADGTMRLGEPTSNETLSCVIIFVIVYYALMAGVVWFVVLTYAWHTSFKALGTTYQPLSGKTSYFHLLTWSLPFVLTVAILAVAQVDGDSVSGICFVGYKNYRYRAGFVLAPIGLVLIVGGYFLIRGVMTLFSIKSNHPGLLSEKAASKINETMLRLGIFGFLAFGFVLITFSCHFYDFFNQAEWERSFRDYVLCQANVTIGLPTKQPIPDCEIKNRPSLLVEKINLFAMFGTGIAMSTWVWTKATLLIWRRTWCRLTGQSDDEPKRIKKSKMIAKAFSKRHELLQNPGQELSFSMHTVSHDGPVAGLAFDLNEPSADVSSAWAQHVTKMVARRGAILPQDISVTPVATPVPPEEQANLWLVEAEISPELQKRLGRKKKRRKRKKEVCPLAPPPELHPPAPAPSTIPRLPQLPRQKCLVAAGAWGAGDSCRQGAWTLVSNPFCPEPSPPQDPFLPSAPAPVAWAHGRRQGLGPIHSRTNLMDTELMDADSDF
Summary of the method: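 HEPM cells incubated with compound in MEM with 0.5% charcoal-dextran treated FBS and […] myristoylated mouse Shh protein. GLI expression measured 24 h after adding compound and Shh, using a Quantigene assay.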

[10] = target: Protein smoothened (Mus musculus, UniProt P56726); experiment: Antagonist activity at mouse cloned Smo receptor expressed in NIH-3T3 cells co expressing Gli1 binding site after 15 hrs by luciferase reporter gene assay; assay type: cell-based, NIH3T3
Sequence of Protein smoothened (Mus musculus, UniProt P56726) (P56726 whole entry): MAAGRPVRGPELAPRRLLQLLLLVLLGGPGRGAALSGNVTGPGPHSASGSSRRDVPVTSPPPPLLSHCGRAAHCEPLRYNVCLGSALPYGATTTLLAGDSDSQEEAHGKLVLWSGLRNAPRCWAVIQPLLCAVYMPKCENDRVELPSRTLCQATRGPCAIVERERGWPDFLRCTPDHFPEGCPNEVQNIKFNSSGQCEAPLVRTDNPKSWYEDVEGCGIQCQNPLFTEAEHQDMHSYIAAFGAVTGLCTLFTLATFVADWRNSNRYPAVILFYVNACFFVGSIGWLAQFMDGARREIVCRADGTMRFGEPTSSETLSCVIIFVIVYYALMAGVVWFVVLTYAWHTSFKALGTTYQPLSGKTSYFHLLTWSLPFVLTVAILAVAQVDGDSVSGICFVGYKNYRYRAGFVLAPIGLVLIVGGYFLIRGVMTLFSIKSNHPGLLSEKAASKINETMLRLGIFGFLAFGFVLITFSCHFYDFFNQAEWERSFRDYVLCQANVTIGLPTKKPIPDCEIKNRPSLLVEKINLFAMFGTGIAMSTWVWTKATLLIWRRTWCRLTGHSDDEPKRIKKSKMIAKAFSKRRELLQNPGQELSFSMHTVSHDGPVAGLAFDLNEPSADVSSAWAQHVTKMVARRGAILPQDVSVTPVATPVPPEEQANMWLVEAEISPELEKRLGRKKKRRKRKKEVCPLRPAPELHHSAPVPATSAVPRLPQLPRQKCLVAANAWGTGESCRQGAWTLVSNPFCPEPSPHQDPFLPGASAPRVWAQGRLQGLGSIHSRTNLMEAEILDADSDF
Summary of the method: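 Stable NIH-3T3 clone carrying a luciferase reporter (pGL4.16) with five consensus Gli1 binding sites. Cells incubated 15 h with compound in Optimem with 0.5% charcoal-dextran treated FBS and […] myristoylated mouse Shh. Luciferase read with Bright-Glo on a luminometer. Threefold dilution series, run in quadruplicate.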

[11] = tested on: Mus musculus; experiment: Oral bioavailability in mouse at 2 mg/kg; assay type: ADME, organism-based; details: in vivo; summary of the method: as §2
[12] = tested on: Mus musculus; experiment: Reduction of Gli1 expression in po dosed NOD-SCID mouse skin after 6 hrs by RT-PCR analysis; assay type: functional, organism-based
Summary of the method: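 Female NOD-Scid mice aged 5–8 weeks had one hind flank shaved, then regrown hair removed with wax strips 4 days later. After 5 days mice were dosed orally with compound or vehicle, and skin was harvested 6 h post-dose into RNALater. Tissue homogenized and RNA purified. Four mice per group, two samples per animal, analysed by Dunnett's method.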

[13] = tested on: Mus musculus; experiment: Clearance in mouse at 0.5 mg/kg, iv; assay type: ADME, organism-based; design: dose 0.5 mg/kg, route intravenous; details: in vivo; summary of the method: as §2
[14] = Volume of distribution at steady state in mouse at 0.5 mg/kg, iv and 2 mg/kg, po; assay type: ADME, organism-based; details: in vivo, read-out: Vdss; summary of the method: as §2
[15] = tested on: Mus musculus; experiment: AUC in mouse at 2 mg/kg, po; assay type: ADME, organism-based, Plasma; design: dose 2 mg/kg, route oral; details: in vivo; summary of the method: as §2

O=C(c1ccccc1)N1CCN(c2nnc(-c3ccccc3)c3ccccc23)CC1
Activity [1]: 12%
metabolised at 0.5 h [2]: 39%

C[C@@H]1CN(C(=O)c2ccccc2)CCN1c1nnc(-c2ccc(CO)cc2)c2ccccc12
Vd [3]: 1.8 L/kg
Activity [1]: 3%
clearance [4]: 95 mL/min/kg
metabolised at 0.5 h [2]: 15%

C[C@@H]1CN(C(=O)c2ccccc2)CCN1c1nnc(-c2ccc(N(C)C)cc2)c2ccccc12
Activity [1]: 17%

C[C@@H]1CN(C(=O)c2ccccc2)CCN1c1nnc(-c2ccc(C(F)(F)F)cc2)c2ccccc12
fraction unbound [5]: 0.06
Activity [1]: 81%
AUC [6]: 1200 ng·h/mL

C[C@@H]1CN(C(=O)c2ccccc2)CCN1c1nnc(-c2ccccc2)c2ccccc12
Vd [3]: 1.7 L/kg
Activity [1]: 30%
AUC [6]: 1800 ng·h/mL
bioavailability [7]: 15%
clearance [4]: 4.67 mL/min/kg
metabolised at 0.5 h [2]: 12%

O=C(c1ccccc1)N1CCN(c2nnc(-c3ccc(Cl)c(Cl)c3)c3ccccc23)CC1
Activity [1]: 48%
metabolised at 0.5 h [2]: 13%

C[C@H]1CN(C(=O)c2ccccc2)CCN1c1nnc(-c2ccccc2)c2ccccc12
Activity [1]: 32%
metabolised at 0.5 h [8]: < 10%
metabolised at 0.5 h [2]: < 10%

C[C@H]1CN(C(=O)c2ccccc2)CCN1c1nnc(-c2ccc(F)cc2)c2ccccc12
Activity [1]: 61%
IC50 [9]: 12 nM
metabolised at 0.5 h [8]: < 10%
metabolised at 0.5 h [2]: 21%

C[C@@H]1CN(C(=O)c2ccccc2)CCN1c1nnc(-c2ccc(C(N)=O)cc2)c2ccccc12
Activity [1]: 5.9%
IC50 [9]: 19 nM
metabolised at 0.5 h [8]: < 10%
metabolised at 0.5 h [2]: < 10%

C[C@@H]1CN(C(=O)c2ccccc2)CCN1c1nnc(-c2ccc(N3CCOCC3)cc2)c2ccccc12
Activity [1]: 6.6%
IC50 [9]: 21 nM
metabolised at 0.5 h [8]: 19%
metabolised at 0.5 h [2]: 28%

C[C@@H]1CN(C(=O)c2ccccc2)CCN1c1nnc(-c2ccc(C(=O)O)cc2)c2ccccc12
Activity [1]: 2.7%
IC50 [9]: > 1000 nM
metabolised at 0.5 h [8]: < 10%
metabolised at 0.5 h [2]: < 10%

CC(=O)Oc1ccc(-c2nnc(N3CCN(C(=O)c4ccccc4)C[C@H]3C)c3ccccc23)cc1
Activity [1]: 6.1%
IC50 [9]: 3.3 nM
metabolised at 0.5 h [8]: > 95%
metabolised at 0.5 h [2]: > 95%

C[C@@H]1CN(C(=O)c2ccccc2)CCN1c1nnc(-c2ccc(CC(N)=O)cc2)c2ccccc12
Vd [3]: 1.4 L/kg
Activity [1]: 2.7%
IC50 [9]: 4.8 nM
AUC [6]: 460 ng·h/mL
metabolised at 0.5 h [8]: 10%
bioavailability [7]: 22%
clearance [4]: 18.3 mL/min/kg
metabolised at 0.5 h [2]: 10%

C[C@@H]1CN(C(=O)c2ccccc2)CCN1c1nnc(-c2ccncc2)c2ccccc12
Activity [1]: 25%
IC50 [9]: 25 nM
metabolised at 0.5 h [8]: 11%
metabolised at 0.5 h [2]: 36%

C[C@@H]1CN(C(=O)c2ccccc2)CCN1c1nnc(-c2cccnc2)c2ccccc12
Activity [1]: 23%
IC50 [9]: 79 nM
metabolised at 0.5 h [8]: 19%
metabolised at 0.5 h [2]: 16%

C[C@@H]1CN(C(=O)c2ccccc2)CCN1c1nnc(-c2ccccn2)c2ccccc12
Activity [1]: 16%
IC50 [9]: 57 nM
metabolised at 0.5 h [8]: 12%
metabolised at 0.5 h [2]: 17%

C[C@@H]1CN(C(=O)c2ccccc2)CCN1c1nnc(-n2cccc2)c2ccccc12
Activity [1]: 12%
IC50 [9]: 8.7 nM
metabolised at 0.5 h [8]: 54%
metabolised at 0.5 h [2]: 63%

C[C@@H]1CN(C(=O)c2ccccc2)CCN1c1nnc(-n2ccc3ccccc32)c2ccccc12
Activity [1]: 74%
IC50 [9]: 8 nM
metabolised at 0.5 h [8]: 55%
metabolised at 0.5 h [2]: 72%

C[C@@H]1CN(C(=O)c2ccccc2)CCN1c1nnc(-c2ncco2)c2ccccc12
Activity [1]: 7.8%
IC50 [9]: > 1000 nM
metabolised at 0.5 h [8]: < 10%
metabolised at 0.5 h [2]: 22%

C[C@@H]1CN(C(=O)c2ccccc2)CCN1c1nnc(-n2ccnc2)c2ccccc12
Activity [1]: 3.7%
IC50 [9]: > 1000 nM
metabolised at 0.5 h [8]: < 10%
metabolised at 0.5 h [2]: 16%

C[C@@H]1CN(C(=O)c2ccccc2)CCN1c1nnc(-c2cncnc2)c2ccccc12
Activity [1]: 7.1%
IC50 [9]: > 1000 nM
metabolised at 0.5 h [8]: < 10%
metabolised at 0.5 h [2]: < 10%

C[C@@H]1CN(C(=O)c2ccccc2)CCN1c1nnc(-c2ccccc2)c2ncccc12
Activity [1]: 4.1%
IC50 [9]: 66 nM
metabolised at 0.5 h [8]: 13%

C[C@@H]1CN(C(=O)c2ccccc2)CCN1c1nnc(-c2ccccc2)c2cccnc12
Activity [1]: 5.7%
IC50 [9]: 16 nM
metabolised at 0.5 h [8]: 56%

C[C@@H]1CN(C(=O)c2ccccc2)CCN1c1nnc(-c2ccccc2)c2cnccc12
Activity [1]: 7.5%
IC50 [9]: 12 nM
metabolised at 0.5 h [8]: 30%

C[C@@H]1CN(C(=O)c2ccccc2)CCN1c1nnc(-c2ccccc2)c2ccncc12
Vd [3]: 1.4 L/kg
IC50 [10]: 3 nM
Activity [1]: 4.9%
IC50 [9]: 5.8 nM
AUC [6]: 1600 ng·h/mL
metabolised at 0.5 h [8]: 13%
bioavailability [7]: 35%
clearance [4]: 7.5 mL/min/kg

C[C@@H]1CN(C(=O)c2ccccc2)CCN1c1nnc(-c2ccc(C(F)(F)F)cc2)c2ccncc12
Vd [3]: 3.5 L/kg
F [11]: 46%
IC50 [10]: 0.7 nM
fraction unbound [5]: 0.035
Activity [1]: 9%
EC50 [12]: 460 nM
IC50 [9]: 1 nM
AUC [6]: 3300 ng·h/mL
metabolised at 0.5 h [8]: 10%
bioavailability [7]: 73%
clearance [4]: 7.67 mL/min/kg
CL [13]: 10.7 mL/min/kg
Vd [14]: 2 L/kg
AUC [15]: 3500 ng·h/mL
metabolised at 0.5 h [2]: < 10%
